# In ChEMBL document CHEMBL1129630, “Synthesis and structure-activity relationships of retinoid X receptor selective diaryl sulfide analogs of retinoic acid” (J Med Chem, 1996):
# pEC50: −log10 of the molar value.
# What was measured:
# [1] = biological target: T1, Retinoic acid receptor gamma (Mus musculus, UniProt P18911); assay: Dissociation constant for binding to Retinoic acid receptor gamma;NA=not active
# T1 sequence (P18911 whole entry): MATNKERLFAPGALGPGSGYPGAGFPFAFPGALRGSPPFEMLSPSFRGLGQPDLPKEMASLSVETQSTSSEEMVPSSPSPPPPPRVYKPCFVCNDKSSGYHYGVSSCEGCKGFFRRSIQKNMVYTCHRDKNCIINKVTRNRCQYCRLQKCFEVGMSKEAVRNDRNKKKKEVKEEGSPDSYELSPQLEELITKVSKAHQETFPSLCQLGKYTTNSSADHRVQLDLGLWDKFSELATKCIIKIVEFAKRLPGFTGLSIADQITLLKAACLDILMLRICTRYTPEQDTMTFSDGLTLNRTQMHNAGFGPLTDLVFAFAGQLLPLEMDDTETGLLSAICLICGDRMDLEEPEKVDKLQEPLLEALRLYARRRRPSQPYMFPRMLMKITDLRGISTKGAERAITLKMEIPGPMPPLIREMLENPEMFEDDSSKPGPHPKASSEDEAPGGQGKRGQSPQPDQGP
# In short: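 Competitive binding assays against each receptor subtype, with Kd values taken from competition.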
# [2] = biological target: T2, Retinoic acid receptor RXR-alpha (Homo sapiens, UniProt P19793); assay: Transcriptional activation of Retinoid X receptor RXR alpha;NA=not active; design: species or system Cercopithecidae
# T2 sequence (P19793 whole entry): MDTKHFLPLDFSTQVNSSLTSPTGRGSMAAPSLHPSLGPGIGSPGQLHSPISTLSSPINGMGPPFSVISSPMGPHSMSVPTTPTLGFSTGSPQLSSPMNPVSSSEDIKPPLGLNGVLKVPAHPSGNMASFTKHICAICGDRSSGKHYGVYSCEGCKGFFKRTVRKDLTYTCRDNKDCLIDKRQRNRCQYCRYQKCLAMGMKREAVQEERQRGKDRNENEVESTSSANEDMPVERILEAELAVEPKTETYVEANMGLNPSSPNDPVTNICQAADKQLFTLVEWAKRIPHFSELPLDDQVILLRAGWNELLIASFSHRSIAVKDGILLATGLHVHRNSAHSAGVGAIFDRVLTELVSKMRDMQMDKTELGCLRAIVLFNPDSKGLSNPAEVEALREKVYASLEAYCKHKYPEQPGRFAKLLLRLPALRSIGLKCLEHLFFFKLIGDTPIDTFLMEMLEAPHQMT
# In short: (§1)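 CV-1 cells transiently cotransfected with the receptor construct and a reporter gene, with induced transcription measured. Activity is normalized to all-trans RA. EC50 is the concentration giving 50% of maximal observed response, from a single experiment in triplicate.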
# [3] = biological target: T3, Retinoic acid receptor beta (Homo sapiens, UniProt P10826); assay: Transcriptional activation of Retinoic acid receptor RAR beta; design: species or system Cercopithecidae; in short: as §1
# T3 sequence (P10826 whole entry): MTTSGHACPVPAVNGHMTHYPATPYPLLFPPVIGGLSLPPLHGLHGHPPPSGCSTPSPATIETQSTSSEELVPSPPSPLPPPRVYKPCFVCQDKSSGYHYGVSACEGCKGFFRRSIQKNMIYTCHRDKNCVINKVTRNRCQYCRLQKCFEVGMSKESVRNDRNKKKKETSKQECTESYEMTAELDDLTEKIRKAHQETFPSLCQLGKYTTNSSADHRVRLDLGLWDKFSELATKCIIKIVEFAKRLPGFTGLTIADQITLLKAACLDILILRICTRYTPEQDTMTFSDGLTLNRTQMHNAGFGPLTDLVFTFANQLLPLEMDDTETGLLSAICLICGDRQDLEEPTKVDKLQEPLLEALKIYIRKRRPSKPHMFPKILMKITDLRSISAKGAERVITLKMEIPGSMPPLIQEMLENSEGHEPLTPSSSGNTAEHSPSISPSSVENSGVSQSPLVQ
# [4] = biological target: T2, Retinoic acid receptor RXR-alpha; assay: Transcriptional activation of Retinoid X receptor RXR alpha; design: species or system Cercopithecidae
# In short: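 Transient cotransfection of CV-1 cells with the receptor gene construct plus a reporter gene, read as induced transcription. Activity normalized to all-trans RA. EC50 taken as the concentration giving 50% of the maximal observed response. Single experiment, triplicate determinations.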
compound,measurement,setting,value
Cc1cc2c(cc1Sc1ccc(C(=O)O)cn1)C(C)(C)CCC2(C)C,Kd,[1],Not Active
Cc1cc2c(cc1[S+]([O-])c1ccc(C(=O)O)cc1)C(C)(C)CCC2(C)C (centres undefined),EC50,[2],Not Active
CC1(C)CCC(C)(C)c2cc(Sc3ccc(C(=O)O)cc3)ccc21,pEC50,[3],6.24
same,pEC50,[4],6.11
